Reference: ChEMBL document CHEMBL4602650, “Quinolone-N-acylhydrazone hybrids as potent Zika and Chikungunya virus inhibitors” (Bioorg Med Chem Lett, 2020)
Calls of active or inactive are those of the source. No cut-off for these calls is given here.

Legend:
[1] = Cytotoxicity against African green monkey Vero cells assessed as reduction in cell viability by MTT assay; assay type: cell-based; details: chlorocebus sabaeus
Method in brief: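 Vero cell viability tested over 100–2000 µM. CC50 is the concentration reducing viability by 50% versus untreated controls. Mean ± SD of 3 independent experiments.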

Zika virus [2] = test: Antiviral activity against Zika virus infected in African green monkey Vero cells assessed as reduction in viral replication treated with compound at 1 hr post-viral infection; assay type: functional, organism-based
Method in brief: (§1)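 Vero cells infected at MOI 0.1 and given 1 h for viral adsorption, then treated with increasing compound concentrations. EC50 is the concentration reducing viral replication by 50% versus infected controls. Mean ± SD of three independent experiments.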

[3] = Selectivity index, ratio of CC50 for African monkey Vero cells to EC50 for Zika virus infected in African green monkey Vero cells; assay type: toxicity; details: read-out: Ratio CC50/EC50
Method in brief: (§2)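 SI = CC50 in Vero cells divided by EC50 against the matching virus in Vero cells. Both values come from three independent experiments.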

Chikungunya virus [4] = test: Antiviral activity against Chikungunya virus infected in African green monkey Vero cells assessed as reduction in viral replication treated with compound at 1 hr post-viral infection; assay type: functional, organism-based; method in brief: as §1
[5] = Selectivity index, ratio of CC50 for African monkey Vero cells to EC50 for Chikungunya virus infected in African green monkey Vero cells; assay type: toxicity; details: read-out: Ratio CC50/EC50; method in brief: as §2
Chikungunya virus [6] = test: Antiviral activity against Chikungunya virus infected in African green monkey Vero cells assessed as reduction in viral RNA production; assay type: functional, organism-based
Chikungunya virus [7] = test: Antiviral activity against Chikungunya virus infected in African green monkey Vero cells assessed as reduction in viral replication at 10 uM treated with compound at 16 hrs post infection by plaque formation assay; assay type: functional, organism-based
Chikungunya virus [8] = test: Antiviral activity against Chikungunya virus infected in African green monkey Vero cells assessed as reduction in viral replication at 10 uM treated with compound up to 12 hrs post infection by plaque formation assay; assay type: functional, organism-based
[9] = Ratio of RibavarinCC50 to compound CC50 for African green monkey Vero cells assessed as reduction in cell viability by MTT assay; assay type: cell-based; details: chlorocebus sabaeus
Zika virus [10] = test: Antiviral activity against Zika virus infected in African green monkey Vero cells assessed as reduction in viral replication at 10 uM treated with compound at 6 hrs post infection by plaque formation assay; assay type: functional, organism-based
Zika virus [11] = test: Antiviral activity against Zika virus infected in African green monkey Vero cells assessed as reduction in viral RNA production; assay type: functional, organism-based
Zika virus [12] = test: Antiviral activity against Zika virus infected in African green monkey Vero cells assessed as reduction in viral replication at 10 uM treated with compound up to 6 hrs post infection by plaque formation assay; assay type: functional, organism-based
Zika virus [13] = test: Antiviral activity against Zika virus infected in African green monkey Vero cells assessed as reduction in viral replication at 10 uM treated with compound at 12 hrs post infection by plaque formation assay; assay type: functional, organism-based

Compound	CC50 [1] [µM]	EC50 (Zika virus [2]) [µM]	selectivity ratio [3]	EC50 (Chikungunya virus [4]) [µM]	selectivity ratio [5]	Activity (Chikungunya virus [6])	Activity (Chikungunya virus [7])	Activity (Chikungunya virus [8])	selectivity ratio [9]	Activity (Zika virus [10])	Activity (Zika virus [11])	Activity (Zika virus [12])	Activity (Zika virus [13])
O=C(N/N=C/c1ccccc1O)c1c[nH]c2ccc(F)cc2c1=O	669	0.75	893	1.06	632	Dose-dependent effect	inactive	Active	≥ 2				
O=C(N/N=C/c1ccccc1O)c1c[nH]c2ccccc2c1=O	502	0.76	661	2.85	176				≥ 2				
O=C(N/N=C/c1ccccc1O)c1c[nH]c2ccc(Br)cc2c1=O	443	0.81	548	2.7	164				≥ 2				
NC(=O)c1ncn([C@@H]2O[C@H](CO)[C@@H](O)[C@H]2O)n1 [RIBAVIRIN]	297	3.95	75.2	2.42	122			inactive		inactive			
O=C(N/N=C/c1ccccc1O)c1c[nH]c2ccc(Cl)cc2c1=O	1110	0.79	1410	2.77	402				≥ 2		Dose-dependent effect	Active	Active
